The values below come from ChEMBL document CHEMBL1124072, “1,2,4-Trioxanes as potential antimalarial agents” (J Med Chem, 1988).

A word on the IC50: it is the point on the concentration scale where inhibition reaches its midpoint. Read a high IC50 as weaker potency.

The test relates to Plasmodium falciparum. The test is described as follows: In vitro EC50 against chloroquine susceptible Plasmodium falciparum by [3H]hypoxanthine incorporation. It is filed as functional, organism-based. An outline of the steps: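 Chloroquine-susceptible P. falciparum cultured in vitro and tested by the Desjardins method. Inhibition of parasite [3H]hypoxanthine uptake is the read-out. The value is the concentration (ng/mL) giving 50% inhibition of uptake.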

Structures are written as SMILES. Values after ≈ are worked out from the molar mass of the structure shown. Some results are limits rather than exact numbers.

In the case of `CC(C[C@@]12C=C[C@]3(OO1)C(C)(C)CCC[C@@]3(C)O2)OC(=O)c1ccccc1` (stereo partly specified), the IC50 came out at 0.733 µg/mL (≈ 1.97 µM).

In turn, `COC(=O)C[C@@]12C=C[C@]3(OO1)C(C)(C)CCC[C@@]3(C)O2` displayed an IC50 of 0.096 µg/mL (≈ 0.34 µM).

With `COC(=O)C[C@@]12CC[C@]3(OO1)C(C)(C)CCC[C@@]3(C)O2`, the IC50 was determined as 0.083 µg/mL (≈ 0.292 µM). This IC50 and that of the compound before are within 1.5-fold of each other.

`CC(C[C@@]12CC[C@]3(OO1)C(C)(C)CCC[C@@]3(C)O2)OC(=O)c1ccccc1` (stereo partly specified) had an IC50 of 0.0239 µg/mL (≈ 0.0638 µM).

In turn, `CC1(C)CCC[C@@]2(C)O[C@]3(C)CC[C@]12OO3` returned an IC50 of 1.35 µg/mL (≈ 5.97 µM).

Regarding `C[C@H](C[C@@]12C=C[C@]3(OO1)C(C)(C)CCC[C@@]3(C)O2)OC(=O)c1ccccc1`, the IC50 was found to be 0.789 µg/mL (≈ 2.12 µM).

Consider `C[C@@H](O)C[C@@]12CC[C@]3(OO1)C(C)(C)CCC[C@@]3(C)O2`, for which half-maximal inhibition (IC50) was put at 0.389 µg/mL (≈ 1.44 µM).

`CC1(C)CCC[C@@]2(C)O[C@]3(C)C=C[C@]12OO3` returned a concentration for half-maximal inhibition (IC50) above 1.2 µg/mL.

As for `C[C@@H](O)C[C@@]12C=C[C@]3(OO1)C(C)(C)CCC[C@@]3(C)O2`, the midpoint of inhibition, the IC50, lay at 4.93 µg/mL (≈ 18.4 µM).

For the compound `C[C@H](C[C@@]12CC[C@]3(OO1)C(C)(C)CCC[C@@]3(C)O2)OC(=O)c1ccccc1`, the IC50 worked out at 1.12 µg/mL (≈ 2.99 µM).

`C[C@@H]1CC[C@H]2[C@@H](C)C(=O)O[C@@H]3O[C@@]4(C)CC[C@@H]1[C@]32OO4` [ARTEMISININ] came in with a 50% inhibitory concentration (IC50) of 0.00113 µg/mL (≈ 0.004 µM).
